# What was measured:
# Assay type in all cases: functional
# [1] = Antifungal activity against Gibberella saubinettii assessed as inhibition of mycelia elongation rate at 50 ppm after 48 hrs relative to control; conditions: Fusarium graminearum
# Summary of the method: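 Poisoned-agar mycelial growth test: sample dissolved in DMF at 500 mg/L, 1 mL mixed into 9 mL thawed potato glucose agar at 50 °C and poured into plates. A 4 mm mycelium disk was placed on each plate, inverted, incubated 28 °C for 48 h. Mycelial elongation radius (mm) measured against a sample-free medium blank; three replicates.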
# Escherichia coli = assay: Antibacterial activity against Escherichia coli ATCC 35218 assessed as growth inhibition after 24 hrs by two-fold serial dilution method; conditions: ATCC 35218, 24 h
# Summary of the method: (§1)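 MICs were determined by two-fold serial dilution in nutrient broth, following CLSI. The inoculum came from 24 h bacterial cultures on nutrient agar at 37 ± 1 °C and was adjusted in sterile saline to 1×10⁴–10⁵ CFU/mL. Tubes were incubated at 37 ± 1 °C. MIC was read visually after 24 h, with kanamycin as the reference standard.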
# Cercospora beticola = assay: Antifungal activity against Cercospora beticola assessed as inhibition of mycelia elongation rate at 50 ppm after 48 hrs relative to control
# Summary of the method: (§2)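 This was a mycelial growth assay on potato glucose agar. Samples were dissolved in DMF at 500 mg/L (stock), and 1 part solution was mixed with 9 parts thawed medium at 50 °C before plating. Solidified plates were inoculated with a 4 mm mycelium disk, inverted and incubated at 28 °C for 48 h. Medium without sample served as blank. Mycelial elongation radius was measured, in triplicate.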
# Fusarium oxysporum = assay: Antifungal activity against Fusarium oxysporum assessed as inhibition of mycelia elongation rate at 50 ppm after 48 hrs relative to control; summary of the method: as §2
# Pseudomonas fluorescens = assay: Antibacterial activity against Pseudomonas fluorescens ATCC 13525 assessed as growth inhibition after 24 hrs by two-fold serial dilution method; conditions: ATCC 13525, 24 h; summary of the method: as §1
# [2] = Antifungal activity against Physalospora pyricola assessed as inhibition of mycelia elongation rate at 50 ppm after 48 hrs relative to control; conditions: Botryosphaeria berengeriana; summary of the method: as §2
# Bacillus spizizenii = assay: Antibacterial activity against Bacillus subtilis ATCC 6633 assessed as growth inhibition after 24 hrs by two-fold serial dilution method; conditions: ATCC 6633, 24 h; summary of the method: as §1
# Rhizoctonia solani = assay: Antifungal activity against Rhizoctonia solani assessed as inhibition of mycelia elongation rate at 50 ppm after 48 hrs relative to control; summary of the method: as §2
# Staphylococcus aureus = assay: Antibacterial activity against Staphylococcus aureus ATCC 6538 assessed as growth inhibition after 24 hrs by two-fold serial dilution method; conditions: ATCC 6538, 24 h; summary of the method: as §1
Compound,inhibition [1] [%],MIC (Escherichia coli) [µg/mL],inhibition at 50 ppm (Cercospora beticola) [%],inhibition at 50 ppm (Fusarium oxysporum) [%],MIC (Pseudomonas fluorescens) [µg/mL],inhibition [2] [%],MIC (Bacillus spizizenii) [µg/mL],inhibition at 50 ppm (Rhizoctonia solani) [%],MIC (Staphylococcus aureus) [µg/mL]
Cc1cc(C)n2nc(SCc3nnc(SCc4cccc(Cl)c4)s3)nc2n1,15,25,57,57,100,66,50,53,> 100
Cc1ccc(CSc2nnc(CSc3nc4nc(C)cc(C)n4n3)s2)cc1,32,12.5,38,65,50,74,> 100,57,> 100
Cc1cc(C)n2nc(SCc3nnc(SCc4cccc(Br)c4)s3)nc2n1,47,50,77,56,50,58,12.5,67,> 100
OCC1=C[C@H](N[C@H]2C[C@H](CO)[C@@H](O[C@@H]3O[C@H](CO)[C@@H](O)[C@H](O)[C@H]3O)[C@H](O)[C@H]2O)[C@H](O)[C@@H](O)[C@@H]1O [VALIDAMYCIN],37,–,42,35,–,47,–,75,–
Cc1cc(C)n2nc(SCc3nnc(SCc4ccccc4Br)s3)nc2n1,44,12.5,45,40,25,75,> 100,63,> 100
Cc1cc(C)n2nc(SCc3nnc(SCc4cccc(F)c4)s3)nc2n1,17,12.5,41,45,50,71,> 100,60,> 100
Cc1cccc(CSc2nnc(CSc3nc4nc(C)cc(C)n4n3)s2)c1,45,12.5,43,55,50,72,> 100,54,> 100
Cc1cc(C)n2nc(SCc3nnc(SCc4ccc(Br)cc4F)s3)nc2n1,35,6.25,62,38,12.5,82,50,75,> 100
Cc1cc(C)n2nc(SCc3nnc(SCc4ccc(F)cc4)s3)nc2n1,18,12.5,60,42,50,79,50,55,> 100
COC(=O)Nc1nc2ccccc2[nH]1 [CARBENDAZIM],75,–,66,48,–,74,–,62,–
Cc1cc(C)n2nc(SCc3nnc(SCc4ccc(F)cc4F)s3)nc2n1,64,3.13,64,56,12.5,86,25,79,25
CC(C)(C)C(=O)C(Oc1ccc(Cl)cc1)n1cncn1 (centres undefined) [TRIADIMEFON],81,–,35,37,–,55,–,40,–
Cc1cc(C)n2nc(SCc3nnc(SCc4ccc(Br)cc4)s3)nc2n1,25,12.5,43,62,100,76,> 100,51,> 100
Cc1cc(C)n2nc(SCc3nnc(SCc4ccccc4F)s3)nc2n1,45,12.5,39,55,25,78,> 100,68,> 100
Cc1cc(C)n2nc(SCc3nnc(SCc4ccccc4Cl)s3)nc2n1,45,12.5,43,40,100,77,> 100,61,> 100
Cc1cc(C)n2nc(SCc3nnc(SCc4c(F)cccc4F)s3)nc2n1,33,12.5,60,36,6.25,73,50,83,> 100
NC[C@H]1O[C@H](O[C@H]2[C@H](O)[C@@H](O[C@H]3O[C@H](CO)[C@@H](O)[C@H](N)[C@H]3O)[C@H](N)C[C@@H]2N)[C@H](O)[C@@H](O)[C@@H]1O [KANAMYCIN],–,1.56,–,–,3.13,–,0.78,–,3.13
Cc1ccc(CSc2nnc(CSc3nc4nc(C)cc(C)n4n3)s2)c([N+](=O)[O-])c1,66,12.5,64,54,1.56,78,25,80,25
Cc1cc(C)n2nc(SCc3nnc(SCc4ccc(C)c([N+](=O)[O-])c4)s3)nc2n1,41,25,78,40,12.5,68,12.5,89,> 100
C=Cc1ccc(CSc2nnc(CSc3nc4nc(C)cc(C)n4n3)s2)cc1,78,12.5,54,42,100,72,50,50,12.5
Cc1cc(C)n2nc(SCc3nnc(SCc4cccc([N+](=O)[O-])c4)s3)nc2n1,64,25,70,28,25,63,25,64,25
COc1cccc(CSc2nnc(CSc3nc4nc(C)cc(C)n4n3)s2)c1,67,25,62,44,> 100,69,50,49,12.5
Cc1cc(C)n2nc(SCc3nnc(SCc4cc(F)cc(F)c4)s3)nc2n1,41,25,61,38,12.5,68,50,75,> 100
Cc1cc(C)n2nc(SCc3nnc(SCc4ccccc4C)s3)nc2n1,48,12.5,36,50,25,73,> 100,55,> 100

# Reference: ChEMBL document CHEMBL2384957, “Synthesis and antimicrobical evaluation of a novel class of 1,3,4-thiadiazole: derivatives bearing 1,2,4-triazolo[1,5-a]pyrimidine moiety” (2013)
